Assay results: ChEMBL document CHEMBL1133606, “2-Carbomethoxy-3-aryl-8-bicyclo[3.2.1]octanes: potent non-nitrogen inhibitors of monoamine transporters” (J Med Chem, 2000); call rule not given here

Columns and labels:
[1] = biological target: Monoamine transporters; serotonin & dopamine (UniProt P31645+Q01959); test: Selectivity, ratio of binding to serotonin transporter (SERT) and dopamine transporter (DAT); type: protein assay; details: Cercopithecidae
Method in brief: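 Ratio computed as IC50 at SERT ([3H]citalopram binding) divided by IC50 at DAT ([3H]WIN 35,428 binding), both measured in caudate-putamen membranes.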

[2] = biological target: Sodium-dependent serotonin transporter (Homo sapiens, UniProt P31645); test: Inhibition of [3H]citalopram binding to the serotonin transporter in cynomolgus (macaca fascicularis) monkey caudate putamen.; type: tissue-based, Cercopithecidae; details: target entry is the homologue from another species
Chain of Sodium-dependent serotonin transporter (P31645 whole entry): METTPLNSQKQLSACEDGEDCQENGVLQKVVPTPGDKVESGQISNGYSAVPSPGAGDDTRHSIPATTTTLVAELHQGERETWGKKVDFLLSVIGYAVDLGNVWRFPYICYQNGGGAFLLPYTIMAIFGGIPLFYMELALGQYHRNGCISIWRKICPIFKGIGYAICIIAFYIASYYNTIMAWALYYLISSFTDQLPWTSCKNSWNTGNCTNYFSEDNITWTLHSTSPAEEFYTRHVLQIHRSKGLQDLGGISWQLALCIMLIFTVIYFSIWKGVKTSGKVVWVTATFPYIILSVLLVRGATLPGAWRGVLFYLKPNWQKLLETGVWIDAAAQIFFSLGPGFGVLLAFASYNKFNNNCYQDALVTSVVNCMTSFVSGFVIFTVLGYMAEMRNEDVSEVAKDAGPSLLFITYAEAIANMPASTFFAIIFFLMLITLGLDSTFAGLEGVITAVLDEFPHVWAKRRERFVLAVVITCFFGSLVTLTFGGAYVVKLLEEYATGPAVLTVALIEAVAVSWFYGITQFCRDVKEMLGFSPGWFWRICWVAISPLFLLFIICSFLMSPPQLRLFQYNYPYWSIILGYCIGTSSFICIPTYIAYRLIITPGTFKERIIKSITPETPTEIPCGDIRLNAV
Method in brief: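 Caudate-putamen membranes at 4 mg original wet tissue/mL final, competition vs 1 nM [3H]citalopram in 50 mM Tris·HCl pH 7.4 with 100 mM NaCl, 7–14 drug concentrations, 2 h at 0–4 °C. Filtration on 0.1% polyethyleneimine-presoaked filters, scintillation counting with cpm converted to dpm. Nonspecific binding with 1 μM fluoxetine. IC50 by EBDA, mean of triplicate experiments.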

Chain of Monoamine transporters; serotonin & dopamine (P31645 whole entry, looked up): as the sequence (P31645 whole entry) above
Chain of Monoamine transporters; serotonin & dopamine (Q01959 whole entry, looked up): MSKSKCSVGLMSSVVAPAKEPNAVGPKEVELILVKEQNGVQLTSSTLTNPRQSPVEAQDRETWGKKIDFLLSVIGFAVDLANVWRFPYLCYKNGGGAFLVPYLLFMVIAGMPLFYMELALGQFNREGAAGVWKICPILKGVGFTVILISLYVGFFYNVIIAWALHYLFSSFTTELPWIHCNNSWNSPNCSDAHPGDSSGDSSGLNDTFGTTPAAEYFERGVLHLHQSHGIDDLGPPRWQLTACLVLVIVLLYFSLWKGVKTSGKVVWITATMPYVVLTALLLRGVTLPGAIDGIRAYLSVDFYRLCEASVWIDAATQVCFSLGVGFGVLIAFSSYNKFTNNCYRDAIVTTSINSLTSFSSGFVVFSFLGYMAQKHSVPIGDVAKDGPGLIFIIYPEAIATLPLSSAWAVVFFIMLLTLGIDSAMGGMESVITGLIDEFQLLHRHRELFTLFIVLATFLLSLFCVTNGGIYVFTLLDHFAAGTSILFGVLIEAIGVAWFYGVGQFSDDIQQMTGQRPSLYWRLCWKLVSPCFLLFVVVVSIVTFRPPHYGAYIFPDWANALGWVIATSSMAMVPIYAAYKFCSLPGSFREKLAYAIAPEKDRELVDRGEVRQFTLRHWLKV

| SMILES | Selectivity [1] | IC50 [2] | IC50 ([2]; read-out: IC50) |
| --- | --- | --- | --- |
| COC(=O)[C@H]1C2CCC(C2)C[C@@H]1c1ccc(Cl)c(Cl)c1 (stereo in doubt; 7a) [listing 1 of 2 here] | 3 |  |  |
| COC(=O)C1C(c2ccc3ccccc3c2)CC2CCC1N2C (stereo unspecified) | 4 | 0.00219 µM |  |
| COC(=O)[C@H]1C2CCC(C2)C[C@@H]1c1ccc(Cl)c(Cl)c1 (stereo in doubt; 9a) [listing 1 of 2 here] | 14 |  |  |
| COC(=O)[C@H]1C2CCC(C2)C[C@@H]1c1ccc(Cl)c(Cl)c1 (stereo in doubt; 9a) [listing 2 of 2 here] |  | 0.18 µM |  |
| COC(=O)[C@@H]1C2CCC(C2)C[C@@H]1c1ccc(Cl)c(Cl)c1 (stereo partly specified) | 46 | 0.65 µM |  |
| COC(=O)[C@H]1C2CCC(C2)C[C@@H]1c1ccc2ccccc2c1 (stereo in doubt; 8b) [listing 1 of 2 here] | 67 |  |  |
| COC(=O)c1ccccc1-c1ccccc1 |  |  | > 70 µM |
| COC(=O)[C@H]1C(c2ccc3ccccc3c2)CC2CCC1N2C (stereo partly specified) | 10 | 0.00595 µM |  |
| COC(=O)C1=C(c2ccc(Cl)c(Cl)c2)CC2CCC1C2 (stereo unspecified) | 726 |  |  |
| COC(=O)c1ccccc1-c1ccc(Cl)cc1 | 68 |  | 46 µM |
| COC(=O)C1C(c2ccc(Cl)c(Cl)c2)CC2CCC1N2C (stereo in doubt; 14a) | 68 |  |  |
| COC(=O)C1=C(c2ccccc2)CC2CCC1N2C (stereo unspecified) |  | Not Active |  |
| COC(=O)C1C(c2ccc(Cl)c(Cl)c2)CC2CCC1N2C (stereo in doubt; 13a) [listing 1 of 2 here] | 179 |  |  |
| COC(=O)C1C(c2ccc(Cl)c(Cl)c2)CC2CCC1N2C (stereo in doubt; 12a) [listing 1 of 2 here] |  | 0.002 µM |  |
| COC(=O)c1ccccc1C(=O)OC [DIMETHYL PHTHALATE] |  |  | > 100 µM |
| COC(=O)[C@H]1C2CCC(C2)C[C@@H]1c1ccc2ccccc2c1 (stereo in doubt; 8b) [listing 2 of 2 here] |  | 0.807 µM |  |
| COC(=O)[C@H]1C2CCC(C2)C[C@@H]1c1ccc(Cl)c(Cl)c1 (stereo in doubt; 7a) [listing 2 of 2 here] |  | 0.033 µM |  |

| SMILES | Selectivity [1] | IC50 [2] | IC50 ([2]; read-out: IC50) |
| --- | --- | --- | --- |
| COC(=O)C1=C(c2ccc(Cl)c(Cl)c2)CC2CCC1N2C (stereo unspecified) | 723 |  |  |
| COC(=O)[C@@H]1C2CCC(C2)C[C@@H]1c1ccc2ccccc2c1 (stereo partly specified) | 2 | 0.06 µM |  |
| COC(=O)[C@H]1[C@@H](c2ccc(F)cc2)C[C@H]2CC[C@H]1N2C (stereo in doubt; 13c) |  | 12.2 µM |  |
| COC(=O)c1ccccc1-c1ccc(F)cc1 | 2 |  | 33 µM |
| COC(=O)c1ccccc1-c1ccc2ccccc2c1 | 69 | 10 µM |  |
| COC(=O)C1=C(c2ccc3ccccc3c2)CC2CCC1C2 (stereo unspecified) | 119 | 1.31 µM |  |
| COC(=O)C1C2CCC(C2)CC1c1ccccc1 (stereo unspecified) | 25 |  | > 20 µM |
| COC(=O)C1=C(c2ccc3ccccc3c2)CC2CCC1N2C (stereo unspecified) | 38 |  | 0.109 µM |
| COC(=O)C1=C(c2ccccc2)CC2CCC1C2 (stereo unspecified) |  |  | > 10 µM |
| COC(=O)C1C(c2ccc(Cl)c(Cl)c2)CC2CCC1N2C (stereo in doubt; 13a) [listing 2 of 2 here] |  | 0.358 µM |  |
| COC(=O)C1=C(c2ccc(F)cc2)CC2CCC1C2 (stereo unspecified) | 91 | 35.4 µM |  |
| COC(=O)C1C(c2ccc(Cl)c(Cl)c2)CC2CCC1N2C (stereo in doubt; 12a) [listing 2 of 2 here] | 2 |  |  |
| COC(=O)[C@H]1C2CCC(C2)C[C@@H]1c1ccc2ccccc2c1 (stereo in doubt; 9b) [listing 1 of 2 here] |  | 0.064 µM |  |
| COC(=O)[C@H]1C2CCC(C2)C[C@@H]1c1ccc2ccccc2c1 (stereo in doubt; 9b) [listing 2 of 2 here] | 4 |  |  |
| COC(=O)[C@@H]1C2CCC(C2)CC1c1ccc2ccccc2c1 (stereo partly specified) | 4 | 0.106 µM |  |
| COC(=O)C1=C(c2ccc(F)cc2)CC2CCC1N2C (stereo unspecified) | 20 |  | 7.99 µM |
